In ChEMBL document CHEMBL4251567 (Eur J Med Chem, 2018):

Columns and labels:
[1] = target: T1, Histone deacetylase (Homo sapiens) (UniProt Q13547+O15379+Q9UBN7+Q92769+Q9UQL6+Q8WUI4+Q9BY41+Q96DB2+P56524+Q9UKV0+Q969S8); assay: Inhibition of HDAC in human HeLa-S3 cell lysates assessed as residual activity at 4.8 x 10^-5 M preincubated for 15 mins followed by HDAC-Glo substrate addition measured after 35 mins by […] relative to control; format: protein assay
[2] = target: T1, Histone deacetylase (Homo sapiens); assay: Inhibition of HDAC in human HeLa-S3 cell lysates assessed as residual activity at 6 x 10^-6 M preincubated for 15 mins followed by HDAC-Glo substrate addition measured after 35 mins by […] relative to control; format: protein assay
In short: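 Lysate (1 μg total protein) in HDAC-Glo buffer was preincubated with inhibitor in DMSO for 15 min at room temperature. HDAC-Glo substrate/developer reagent was added and luminescence read after 35 min. Concentrations are final. Signal corrected for a no-lysate blank; % of DMSO control.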

[3] = target: Histone deacetylase 2 (Homo sapiens) (UniProt Q92769); assay: Inhibition of HDAC2 in human HeLa-S3 cell lysates assessed as remaining activity at […] preincubated for 15 mins followed by HDAC-Glo substrate addition measured after 30 to 40 mins by […] relative to control
Sequence of Histone deacetylase 2 (Homo sapiens) (Q92769 whole entry, canonical isoform): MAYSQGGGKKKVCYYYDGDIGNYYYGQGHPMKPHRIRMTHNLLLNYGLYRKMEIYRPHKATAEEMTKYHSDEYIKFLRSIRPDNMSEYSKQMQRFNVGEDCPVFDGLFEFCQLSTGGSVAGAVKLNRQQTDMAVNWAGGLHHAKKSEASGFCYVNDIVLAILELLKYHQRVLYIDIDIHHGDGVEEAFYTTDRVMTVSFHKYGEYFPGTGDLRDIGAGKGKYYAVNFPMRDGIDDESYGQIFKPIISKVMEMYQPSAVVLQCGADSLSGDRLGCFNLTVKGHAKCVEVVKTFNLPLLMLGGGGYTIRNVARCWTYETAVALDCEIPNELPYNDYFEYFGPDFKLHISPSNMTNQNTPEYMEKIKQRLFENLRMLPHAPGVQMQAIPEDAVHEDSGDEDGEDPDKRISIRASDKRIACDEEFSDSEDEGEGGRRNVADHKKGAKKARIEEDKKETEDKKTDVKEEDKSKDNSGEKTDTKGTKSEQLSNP

[4] = target: Histone deacetylase 3 (Homo sapiens) (UniProt O15379); assay: Inhibition of HDAC3 in human HeLa-S3 cell lysates assessed as remaining activity at […] preincubated for 15 mins followed by HDAC-Glo substrate addition measured after 30 to 40 mins by […] relative to control
Sequence of Histone deacetylase 3 (Homo sapiens) (O15379 whole entry): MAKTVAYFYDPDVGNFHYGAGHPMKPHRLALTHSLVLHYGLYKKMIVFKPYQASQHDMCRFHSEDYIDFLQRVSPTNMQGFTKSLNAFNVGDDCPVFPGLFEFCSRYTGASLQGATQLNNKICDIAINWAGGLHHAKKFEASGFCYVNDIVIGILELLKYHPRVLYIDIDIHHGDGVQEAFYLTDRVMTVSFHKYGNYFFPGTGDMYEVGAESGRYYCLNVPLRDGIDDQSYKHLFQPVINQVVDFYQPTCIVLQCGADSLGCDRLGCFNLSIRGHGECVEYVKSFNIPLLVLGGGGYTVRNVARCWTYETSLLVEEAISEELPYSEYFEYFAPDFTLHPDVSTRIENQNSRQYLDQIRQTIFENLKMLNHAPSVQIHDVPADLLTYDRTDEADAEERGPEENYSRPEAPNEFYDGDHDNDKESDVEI

[5] = target: T2, Protein deacetylase HDAC6 (Homo sapiens) (UniProt Q9UBN7); assay: Inhibition of HDAC6 in human HeLa-S3 cell lysates assessed as remaining activity at […] preincubated for 15 mins followed by HDAC-Glo substrate addition measured after 30 to 40 mins by […] relative to control
T2 sequence (whole entry): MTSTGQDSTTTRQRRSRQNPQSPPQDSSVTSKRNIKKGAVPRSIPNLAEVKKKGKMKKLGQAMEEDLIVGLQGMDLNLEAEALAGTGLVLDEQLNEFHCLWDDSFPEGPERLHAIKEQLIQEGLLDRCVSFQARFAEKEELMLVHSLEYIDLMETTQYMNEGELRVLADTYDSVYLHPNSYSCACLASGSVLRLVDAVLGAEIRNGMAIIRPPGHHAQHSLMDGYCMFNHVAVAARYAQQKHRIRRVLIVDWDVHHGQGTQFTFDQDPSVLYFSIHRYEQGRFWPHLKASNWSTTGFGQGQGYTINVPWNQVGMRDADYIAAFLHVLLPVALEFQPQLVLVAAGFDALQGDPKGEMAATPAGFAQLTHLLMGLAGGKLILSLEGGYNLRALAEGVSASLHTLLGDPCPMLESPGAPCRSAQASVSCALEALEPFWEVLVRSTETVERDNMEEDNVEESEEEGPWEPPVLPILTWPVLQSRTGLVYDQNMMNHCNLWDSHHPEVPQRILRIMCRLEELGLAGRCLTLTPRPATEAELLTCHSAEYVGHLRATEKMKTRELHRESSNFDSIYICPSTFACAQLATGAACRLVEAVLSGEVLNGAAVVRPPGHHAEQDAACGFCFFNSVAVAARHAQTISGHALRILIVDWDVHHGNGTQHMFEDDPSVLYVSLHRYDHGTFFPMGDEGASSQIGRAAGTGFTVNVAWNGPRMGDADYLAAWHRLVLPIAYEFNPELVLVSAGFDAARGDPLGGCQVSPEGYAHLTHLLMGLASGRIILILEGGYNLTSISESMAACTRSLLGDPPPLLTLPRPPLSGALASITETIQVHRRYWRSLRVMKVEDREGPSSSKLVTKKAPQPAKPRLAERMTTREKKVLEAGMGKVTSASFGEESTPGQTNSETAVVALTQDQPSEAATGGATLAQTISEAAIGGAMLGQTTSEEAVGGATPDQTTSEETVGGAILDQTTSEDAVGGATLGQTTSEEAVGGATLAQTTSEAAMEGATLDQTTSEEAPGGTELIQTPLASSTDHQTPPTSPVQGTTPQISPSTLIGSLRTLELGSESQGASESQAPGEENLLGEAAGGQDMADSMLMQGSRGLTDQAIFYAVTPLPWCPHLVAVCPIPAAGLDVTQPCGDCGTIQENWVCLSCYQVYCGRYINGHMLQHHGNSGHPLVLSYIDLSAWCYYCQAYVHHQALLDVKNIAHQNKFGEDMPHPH

[6] = target: Histone deacetylase 1 (Homo sapiens) (UniProt Q13547); assay: Inhibition of HDAC1 in human HeLa-S3 cell lysates assessed as remaining activity at 8 x 10^-6 M preincubated for 15 mins followed by HDAC-Glo substrate addition measured after 30 to 40 mins by […] relative to control
Sequence of Histone deacetylase 1 (Homo sapiens) (Q13547 whole entry): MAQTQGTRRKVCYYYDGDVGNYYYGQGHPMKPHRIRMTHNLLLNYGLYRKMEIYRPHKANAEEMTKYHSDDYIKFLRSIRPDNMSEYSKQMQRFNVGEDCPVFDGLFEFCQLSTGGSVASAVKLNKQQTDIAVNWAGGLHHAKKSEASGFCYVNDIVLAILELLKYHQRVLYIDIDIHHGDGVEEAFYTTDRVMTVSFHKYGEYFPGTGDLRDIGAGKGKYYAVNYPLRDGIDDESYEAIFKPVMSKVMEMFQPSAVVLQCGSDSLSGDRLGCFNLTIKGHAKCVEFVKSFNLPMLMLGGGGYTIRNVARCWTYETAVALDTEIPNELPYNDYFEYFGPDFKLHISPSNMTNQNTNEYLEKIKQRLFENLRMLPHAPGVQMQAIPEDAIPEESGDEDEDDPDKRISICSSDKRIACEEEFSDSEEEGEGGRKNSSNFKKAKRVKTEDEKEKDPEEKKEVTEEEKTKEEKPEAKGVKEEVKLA

[7] = target: Histone deacetylase 2 (Homo sapiens) (UniProt Q92769); assay: Inhibition of HDAC2 in human HeLa-S3 cell lysates assessed as remaining activity at 1.6 x 10^-5 M preincubated for 15 mins followed by HDAC-Glo substrate addition measured after 30 to 40 mins by […] relative to control
In short: (§1)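 Same antibody-capture format as the other class I isoforms. HeLa-S3 lysate added at 100 μg/mL for HDAC1 and HDAC2, 1 h at 4 °C, then washed. Inhibitor in DMSO preincubated 15 min at RT; HDAC-Glo reagent added and luminescence read after 30-40 min. Concentrations are final. Signal corrected against a well without antibody; activity expressed as % of DMSO control.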

[8] = target: Histone deacetylase 2 (Homo sapiens) (UniProt Q92769); assay: Inhibition of HDAC2 in human HeLa-S3 cell lysates assessed as remaining activity at 2 x 10^-6 M preincubated for 15 mins followed by HDAC-Glo substrate addition measured after 30 to 40 mins by fluorimetric method relative to control; in short: as §1
[9] = target: Histone deacetylase 3 (Homo sapiens) (UniProt O15379); assay: Inhibition of HDAC3 in human HeLa-S3 cell lysates assessed as remaining activity at 5 uM preincubated for 15 mins followed by HDAC-Glo substrate addition measured after 30 to 40 mins by […] relative to control
In short: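 Antibody-capture (ELISA-type) assay: HDAC antibody coated in carbonate/bicarbonate buffer pH 9.4, wells blocked with 5% milk in TBST. HeLa-S3 lysate added at 1 mg/mL for HDAC3, 1 h at 4 °C, then washed. Inhibitor in DMSO preincubated 15 min at RT in HDAC-Glo buffer. HDAC-Glo reagent added, luminescence read after 30-40 min. Concentrations are final. Background = no-antibody well; activity given as % of DMSO control.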

[10] = target: T2, Protein deacetylase HDAC6 (Homo sapiens); assay: Inhibition of HDAC6 in human HeLa-S3 cell lysates assessed as remaining activity at 1.25 uM preincubated for 15 mins followed by HDAC-Glo substrate addition measured after 30 to 40 mins by […] relative to control
In short: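 HDAC6 captured on an anti-HDAC6 antibody-coated plate (2 μg/mL, pH 9.4 carbonate buffer, milk-blocked). HeLa-S3 lysate loaded at 1 mg/mL, 1 h at 4 °C, then washed. 15 min RT preincubation with inhibitor in DMSO; HDAC-Glo reagent added, luminescence read at 30-40 min. Concentrations are final. Background = no-antibody well; values are % activity versus DMSO control.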

CCC(CCCC(=O)Nc1ccccc1)CCC(=O)NO (stereo not given)
Activity [1]: 12% | Activity [2]: 82% | Activity [3]: 87% | Activity [4]: 71% | Activity [5]: 18% | Activity [6]: 32% | Activity [7]: 23% | Activity [8]: 69%

O=C(CCC(CCCC(=O)Nc1ccccc1)Cc1ccccc1)NO (racemic)
Activity [9]: 90%

CCCCCCC(CCCC(=O)Nc1ccccc1)CCC(=O)NO (stereo not given)
Activity [10]: 21%
